Data on one molecule can be found in PubChem BioAssay AID624060 (Southern Research Specialized Biocontainment Screening …, 2012).

This assay deals with UPEC UTI89 capsule, orcinol assay OD572. Description: bacterial K capsule biogenesis inhibition, UTI89 – orcinol colorimetric, OD572, set 2, orthogonal assay for bacterial capsule biogenesis inhibitors, confirmation (AID 624060). Conditions: at 100 µM; active compounds read low. The method in brief: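 Material: Uropathogenic Escherichia coli strain UTI89 with ΔkpsM export-deficient mutant. Schedule: hydrolysis 1 h, 80 °C. Benchmarks: ΔkpsM mutant, low-capsule reference. Compound: one dose, 100 µM. Detection: orcinol colorimetry of hydrolysed, purified capsular polysaccharide, absorbance 572 nm.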

Regarding `CCOc1ccc(-c2cc(NC(=O)c3c(F)cccc3F)c(C(=O)O)s2)cc1`, the capsule formation was 21%.
